Measurements reported in ChEMBL document CHEMBL5696442, “Discovery of type II inhibitors of TGFβ-activated kinase 1 (TAK1) and mitogen-activated protein kinase kinase kinase kinase 2 (MAP4K2)” (J Med Chem, 2015).

What was measured:
[1] = molecular target: Tyrosine-protein kinase ABL2 (Homo sapiens, UniProt P42684); assay: Inhibition of ARG ACT labeling site in human Huh-7 cell lysate at 1 uM by KiNativ Profiling analysis relative to control; type: subcellular
[2] = molecular target: Serine/threonine-protein kinase SMG1 (Homo sapiens) (UniProt Q96Q15); assay: Inhibition of SMG1 ATP labeling site harbouring SYPYLFKGLEDLHLDER in human A-375 cells at 0.05 uM by KiNativ Profiling analysis relative to control; type: cell-based
[3] = molecular target: Mitogen-activated protein kinase kinase kinase kinase 4 (Homo sapiens, UniProt O95819); assay: Inhibition of ZC1/HGK Lys1 labeling site in human A-375 cells at 5 uM by KiNativ Profiling analysis relative to control; type: cell-based
[4] = molecular target: Serine/threonine-protein kinase 24 (Homo sapiens) (UniProt Q9Y6E0); assay: Inhibition of MST3 ACT labeling site in human A-375 cells at 5 uM by KiNativ Profiling analysis relative to control; type: cell-based
[5] = molecular target: Serine/threonine-protein kinase MARK2 (Homo sapiens) (UniProt Q7KZI7); assay: Inhibition of MARK2 Lys2 labeling site harbouring FIVHRDLKAENLLLDADMNIK in human A-375 cells at 0.05 uM by KiNativ Profiling analysis relative to control; type: cell-based
[6] = molecular target: Cyclin-dependent kinase 17 (Homo sapiens) (UniProt Q00537); assay: Inhibition of PCTAIRE2 Lys1 labeling site harbouring SKLTENLVALKEIR in human A-375 cells at 0.5 uM by KiNativ Profiling analysis relative to control; type: cell-based
[7] = molecular target: T1, Tyrosine-protein kinase Lyn (Homo sapiens, UniProt P07948); assay: Inhibition of LYN Lys1 labeling site in human A-375 cells at 5 uM by KiNativ Profiling analysis relative to control; type: cell-based
[8] = molecular target: T1, Tyrosine-protein kinase Lyn; assay: Inhibition of LYN (unknown origin) Lys1 labeling site by KiNativ Profiling analysis
[9] = Inhibition of p70S6K ATP Loop labeling site harbouring GGYGKVFQVR in human A-375 cells at 5 uM by KiNativ Profiling analysis relative to control; settings: condition cancer
[10] = molecular target: Cyclin-dependent kinase 11B (Homo sapiens) (UniProt P21127); assay: Inhibition of PITSLRE Lys2 labeling site in human A-375 cells at 0.05 uM by KiNativ Profiling analysis relative to control; type: cell-based
[11] = molecular target: T2, Ephrin type-B receptor 4 (Homo sapiens) (UniProt P54760); assay: Inhibition of EphB4 ACT labeling site in human A-375 cells at 0.05 uM by KiNativ Profiling analysis relative to control; type: cell-based
T2 sequence (whole entry): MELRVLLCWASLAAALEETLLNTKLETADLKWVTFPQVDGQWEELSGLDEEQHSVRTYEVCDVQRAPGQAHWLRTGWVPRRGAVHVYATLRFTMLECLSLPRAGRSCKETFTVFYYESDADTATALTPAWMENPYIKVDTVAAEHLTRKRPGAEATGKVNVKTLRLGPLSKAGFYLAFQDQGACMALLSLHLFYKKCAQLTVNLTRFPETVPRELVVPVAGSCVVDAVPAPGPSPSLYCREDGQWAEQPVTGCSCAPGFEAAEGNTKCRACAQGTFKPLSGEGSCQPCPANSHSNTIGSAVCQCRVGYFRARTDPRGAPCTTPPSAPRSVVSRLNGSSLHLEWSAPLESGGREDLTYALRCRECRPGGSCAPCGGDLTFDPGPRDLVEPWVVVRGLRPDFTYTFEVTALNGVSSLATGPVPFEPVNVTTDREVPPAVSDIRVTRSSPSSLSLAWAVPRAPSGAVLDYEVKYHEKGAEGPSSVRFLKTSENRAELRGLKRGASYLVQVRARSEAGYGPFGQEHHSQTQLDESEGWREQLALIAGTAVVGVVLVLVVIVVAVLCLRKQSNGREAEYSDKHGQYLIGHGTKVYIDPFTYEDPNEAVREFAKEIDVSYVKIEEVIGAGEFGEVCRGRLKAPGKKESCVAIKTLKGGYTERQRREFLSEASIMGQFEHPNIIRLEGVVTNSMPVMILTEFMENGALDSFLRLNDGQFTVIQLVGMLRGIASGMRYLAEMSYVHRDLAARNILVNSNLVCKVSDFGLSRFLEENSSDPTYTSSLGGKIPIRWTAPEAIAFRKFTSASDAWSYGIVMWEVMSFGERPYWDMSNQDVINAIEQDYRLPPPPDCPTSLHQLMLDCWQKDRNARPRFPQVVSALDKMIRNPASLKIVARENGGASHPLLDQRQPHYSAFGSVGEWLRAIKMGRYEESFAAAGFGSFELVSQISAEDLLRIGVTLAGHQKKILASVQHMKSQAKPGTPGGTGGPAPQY

[12] = molecular target: Mitogen-activated protein kinase kinase kinase 20 (Homo sapiens, UniProt Q9NYL2); assay: Inhibition of ZAK (unknown origin) Lys1 labeling site by KiNativ Profiling analysis
[13] = molecular target: Aurora kinase B (Homo sapiens) (UniProt Q96GD4); assay: Inhibition of AurB ATP Loop labeling site in human A-375 cells at 0.5 uM by KiNativ Profiling analysis relative to control; type: cell-based
How it was run: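 Live A375 melanoma cells were treated with compound at 5 or 0.5 μM, then lysed. The lysates were labeled with a lysine-reactive ATP or ADP-biotin probe. Kinase protection from probe labeling was measured by KiNativ.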

[14] = molecular target: Serine/threonine-protein kinase 38 (Homo sapiens) (UniProt Q15208); assay: Inhibition of NDR1 Lys2 labeling site in human A-375 cells at 0.5 uM by KiNativ Profiling analysis relative to control; type: cell-based
[15] = molecular target: Serine/threonine-protein kinase 26 (Homo sapiens) (UniProt Q9P289); assay: Inhibition of MST4 Lys1 labeling site in human A-375 cells at 5 uM by KiNativ Profiling analysis relative to control; type: cell-based
[16] = molecular target: Mitogen-activated protein kinase kinase kinase 1 (Homo sapiens) (UniProt Q13233); assay: Inhibition of MAP3K1 Lys2 labeling site in human A-375 cells at 0.05 uM by KiNativ Profiling analysis relative to control; type: cell-based
[17] = molecular target: Mitogen-activated protein kinase 9 (Homo sapiens, UniProt P45984); assay: Inhibition of JNK2 (unknown origin) Lys2 labeling site by KiNativ Profiling analysis
[18] = Half life in Swiss albino mouse at 1 mg/kg, iv measured upto 24 hrs by LC/MS/MS analysis; type: ADME, organism-based; settings: in vivo
How it was run: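 Male Swiss albino mice. […] Blood was taken into K2EDTA from three mice per time point, from 0 to 24 h. Plasma was precipitated with acetonitrile and analysed by LC/MS/MS (LLOQ 1.138 ng/mL).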

[19] = molecular target: Calcium/calmodulin-dependent protein kinase type II subunit delta (Homo sapiens) (UniProt Q13557); assay: Inhibition of CaMK2d Lys1 labeling site in human A-375 cells at 0.05 uM by KiNativ Profiling analysis relative to control; type: cell-based
[20] = molecular target: RAC-alpha serine/threonine-protein kinase (Homo sapiens) (UniProt P31749); assay: Inhibition of AKT1 ATP Loop labeling site in human A-375 cells at 0.05 uM by KiNativ Profiling analysis relative to control; type: cell-based
RAC-alpha serine/threonine-protein kinase (Homo sapiens), sequence (P31749 whole entry): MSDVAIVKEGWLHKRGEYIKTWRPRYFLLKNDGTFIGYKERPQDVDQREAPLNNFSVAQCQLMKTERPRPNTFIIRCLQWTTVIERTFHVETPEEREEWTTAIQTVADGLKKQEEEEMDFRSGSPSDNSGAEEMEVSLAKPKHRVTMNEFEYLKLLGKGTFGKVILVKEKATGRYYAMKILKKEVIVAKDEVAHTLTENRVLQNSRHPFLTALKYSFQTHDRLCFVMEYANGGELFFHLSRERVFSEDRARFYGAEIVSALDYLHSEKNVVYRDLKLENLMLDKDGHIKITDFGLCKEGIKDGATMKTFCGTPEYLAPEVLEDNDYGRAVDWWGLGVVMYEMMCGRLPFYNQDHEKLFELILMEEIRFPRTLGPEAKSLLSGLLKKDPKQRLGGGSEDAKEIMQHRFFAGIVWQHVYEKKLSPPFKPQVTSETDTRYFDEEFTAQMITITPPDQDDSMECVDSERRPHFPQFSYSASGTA

Tyrosine-protein kinase ABL2, sequence (P42684 whole entry): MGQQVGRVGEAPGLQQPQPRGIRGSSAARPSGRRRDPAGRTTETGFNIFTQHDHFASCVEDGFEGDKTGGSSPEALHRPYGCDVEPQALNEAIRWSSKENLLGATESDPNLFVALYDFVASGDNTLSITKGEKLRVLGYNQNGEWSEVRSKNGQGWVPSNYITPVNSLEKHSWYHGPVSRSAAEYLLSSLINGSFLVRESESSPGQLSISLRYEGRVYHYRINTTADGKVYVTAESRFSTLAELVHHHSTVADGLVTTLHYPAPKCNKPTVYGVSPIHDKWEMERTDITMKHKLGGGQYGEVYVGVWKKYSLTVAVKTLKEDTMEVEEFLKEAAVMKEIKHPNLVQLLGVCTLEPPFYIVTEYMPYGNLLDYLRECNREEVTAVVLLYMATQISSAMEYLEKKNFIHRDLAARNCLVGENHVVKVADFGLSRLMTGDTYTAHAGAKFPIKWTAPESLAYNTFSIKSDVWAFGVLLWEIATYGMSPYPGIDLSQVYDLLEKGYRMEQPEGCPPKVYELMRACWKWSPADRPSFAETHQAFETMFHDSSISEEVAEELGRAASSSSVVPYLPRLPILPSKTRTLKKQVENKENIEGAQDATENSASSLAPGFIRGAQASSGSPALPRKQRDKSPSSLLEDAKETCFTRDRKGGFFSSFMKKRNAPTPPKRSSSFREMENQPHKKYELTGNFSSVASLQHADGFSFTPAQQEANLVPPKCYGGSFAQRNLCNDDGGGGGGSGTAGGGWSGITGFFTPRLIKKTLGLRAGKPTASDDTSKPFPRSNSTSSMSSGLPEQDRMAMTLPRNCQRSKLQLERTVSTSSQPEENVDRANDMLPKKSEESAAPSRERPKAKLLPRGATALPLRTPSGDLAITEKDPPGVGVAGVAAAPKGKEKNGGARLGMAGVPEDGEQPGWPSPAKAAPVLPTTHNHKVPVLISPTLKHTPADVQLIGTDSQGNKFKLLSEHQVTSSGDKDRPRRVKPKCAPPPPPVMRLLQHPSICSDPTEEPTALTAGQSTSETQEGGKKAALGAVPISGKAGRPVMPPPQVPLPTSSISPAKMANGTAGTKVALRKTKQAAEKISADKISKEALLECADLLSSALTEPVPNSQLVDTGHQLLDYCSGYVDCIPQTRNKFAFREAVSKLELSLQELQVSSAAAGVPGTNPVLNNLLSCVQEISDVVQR
Cyclin-dependent kinase 11B (Homo sapiens), sequence (P21127 whole entry): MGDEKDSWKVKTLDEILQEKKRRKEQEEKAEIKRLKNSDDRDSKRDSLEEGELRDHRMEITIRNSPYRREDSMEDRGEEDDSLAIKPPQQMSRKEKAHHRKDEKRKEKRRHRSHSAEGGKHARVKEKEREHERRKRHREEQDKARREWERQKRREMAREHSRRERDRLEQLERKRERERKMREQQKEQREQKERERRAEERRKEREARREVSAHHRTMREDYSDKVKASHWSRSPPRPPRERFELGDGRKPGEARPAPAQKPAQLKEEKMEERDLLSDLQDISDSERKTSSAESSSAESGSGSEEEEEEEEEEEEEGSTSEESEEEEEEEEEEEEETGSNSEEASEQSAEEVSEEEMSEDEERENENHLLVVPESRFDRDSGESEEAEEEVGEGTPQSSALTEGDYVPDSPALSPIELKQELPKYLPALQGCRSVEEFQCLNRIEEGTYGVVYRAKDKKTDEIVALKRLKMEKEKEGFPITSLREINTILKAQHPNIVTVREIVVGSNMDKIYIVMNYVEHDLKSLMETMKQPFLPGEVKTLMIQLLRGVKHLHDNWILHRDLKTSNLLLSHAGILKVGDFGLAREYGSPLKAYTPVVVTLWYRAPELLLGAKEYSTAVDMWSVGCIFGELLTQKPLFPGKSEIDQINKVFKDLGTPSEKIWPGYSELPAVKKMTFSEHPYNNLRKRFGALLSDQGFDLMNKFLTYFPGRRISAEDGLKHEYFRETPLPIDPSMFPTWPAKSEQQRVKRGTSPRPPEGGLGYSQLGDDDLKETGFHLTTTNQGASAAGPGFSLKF
Aurora kinase B (Homo sapiens), sequence (Q96GD4 whole entry): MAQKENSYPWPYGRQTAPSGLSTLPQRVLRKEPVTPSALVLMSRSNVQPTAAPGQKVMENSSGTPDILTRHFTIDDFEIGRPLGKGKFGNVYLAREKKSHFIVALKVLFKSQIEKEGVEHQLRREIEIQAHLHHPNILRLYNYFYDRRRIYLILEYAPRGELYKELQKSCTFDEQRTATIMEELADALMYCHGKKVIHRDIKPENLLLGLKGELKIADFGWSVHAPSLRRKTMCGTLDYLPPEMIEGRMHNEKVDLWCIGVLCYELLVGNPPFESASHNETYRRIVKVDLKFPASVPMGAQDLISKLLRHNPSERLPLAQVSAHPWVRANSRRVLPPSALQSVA
Calcium/calmodulin-dependent protein kinase type II subunit delta (Homo sapiens), sequence (Q13557 whole entry): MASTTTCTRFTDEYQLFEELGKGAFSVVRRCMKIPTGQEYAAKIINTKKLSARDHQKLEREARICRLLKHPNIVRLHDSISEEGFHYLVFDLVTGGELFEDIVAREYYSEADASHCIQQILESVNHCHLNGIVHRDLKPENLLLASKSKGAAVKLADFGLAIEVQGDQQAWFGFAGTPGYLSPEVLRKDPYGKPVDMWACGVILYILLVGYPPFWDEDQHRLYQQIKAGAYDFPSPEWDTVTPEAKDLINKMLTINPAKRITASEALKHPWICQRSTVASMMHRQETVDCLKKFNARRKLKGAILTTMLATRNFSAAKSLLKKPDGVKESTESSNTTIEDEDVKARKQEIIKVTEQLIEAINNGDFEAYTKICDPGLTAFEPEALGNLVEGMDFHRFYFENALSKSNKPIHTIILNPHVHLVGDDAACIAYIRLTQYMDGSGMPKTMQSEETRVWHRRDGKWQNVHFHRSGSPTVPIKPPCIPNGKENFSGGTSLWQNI
Mitogen-activated protein kinase 9, sequence (P45984 whole entry): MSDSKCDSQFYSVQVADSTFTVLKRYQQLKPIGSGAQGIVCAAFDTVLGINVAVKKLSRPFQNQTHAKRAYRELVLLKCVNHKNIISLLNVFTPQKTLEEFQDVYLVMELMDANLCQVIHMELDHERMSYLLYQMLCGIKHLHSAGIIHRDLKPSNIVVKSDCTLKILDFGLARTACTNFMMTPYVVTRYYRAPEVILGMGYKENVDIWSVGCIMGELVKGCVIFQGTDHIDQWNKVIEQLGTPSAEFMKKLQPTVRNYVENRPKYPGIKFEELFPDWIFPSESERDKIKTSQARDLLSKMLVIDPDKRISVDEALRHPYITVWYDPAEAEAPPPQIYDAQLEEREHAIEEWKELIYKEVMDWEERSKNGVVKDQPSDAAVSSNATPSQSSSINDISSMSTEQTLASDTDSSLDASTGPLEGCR
Cyclin-dependent kinase 17 (Homo sapiens), sequence (Q00537 whole entry, looked up): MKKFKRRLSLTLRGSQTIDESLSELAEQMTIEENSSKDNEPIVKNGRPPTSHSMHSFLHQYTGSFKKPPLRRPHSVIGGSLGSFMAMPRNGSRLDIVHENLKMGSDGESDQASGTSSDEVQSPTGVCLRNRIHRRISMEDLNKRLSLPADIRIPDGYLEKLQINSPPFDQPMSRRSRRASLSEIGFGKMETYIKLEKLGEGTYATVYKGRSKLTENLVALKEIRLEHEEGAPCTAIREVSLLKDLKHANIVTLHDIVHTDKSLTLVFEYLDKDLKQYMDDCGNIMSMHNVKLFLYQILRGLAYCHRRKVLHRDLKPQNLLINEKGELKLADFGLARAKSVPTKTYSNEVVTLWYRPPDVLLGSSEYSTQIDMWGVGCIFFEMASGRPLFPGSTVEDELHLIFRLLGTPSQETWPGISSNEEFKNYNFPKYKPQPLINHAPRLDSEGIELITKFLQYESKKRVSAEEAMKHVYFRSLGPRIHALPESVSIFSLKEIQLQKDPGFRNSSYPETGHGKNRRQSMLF
Serine/threonine-protein kinase 26 (Homo sapiens), sequence (Q9P289 2-416 limits assumed): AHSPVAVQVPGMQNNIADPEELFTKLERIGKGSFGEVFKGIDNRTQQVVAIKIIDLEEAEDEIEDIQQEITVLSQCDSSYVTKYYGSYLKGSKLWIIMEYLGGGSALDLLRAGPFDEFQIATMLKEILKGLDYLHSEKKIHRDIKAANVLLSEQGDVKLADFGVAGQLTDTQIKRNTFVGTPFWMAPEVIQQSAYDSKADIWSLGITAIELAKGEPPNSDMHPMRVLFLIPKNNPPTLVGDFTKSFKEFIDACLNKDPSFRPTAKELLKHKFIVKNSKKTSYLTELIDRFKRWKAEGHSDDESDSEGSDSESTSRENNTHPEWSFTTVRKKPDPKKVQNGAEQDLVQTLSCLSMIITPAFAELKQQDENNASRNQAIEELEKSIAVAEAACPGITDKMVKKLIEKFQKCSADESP

| Structure (SMILES) | inhibition [1] [%] | inhibition [2] [%] | inhibition [3] [%] | inhibition [4] [%] | inhibition [5] [%] | inhibition [6] [%] | inhibition [7] [%] | IC50 [8] [nM] | inhibition at 5 µM [9] [%] | inhibition [10] [%] | inhibition [11] [%] | IC50 [12] [nM] | inhibition [13] [%] | inhibition [14] [%] | inhibition [15] [%] | inhibition [16] [%] | IC50 [17] [nM] | t1/2 [18] [h] | inhibition [19] [%] | inhibition [20] [%] |
| --- | --- | --- | --- | --- | --- | --- | --- | --- | --- | --- | --- | --- | --- | --- | --- | --- | --- | --- | --- | --- |
| CNc1cc(Oc2cc(C(=O)Nc3cc(-n4cnc(C)c4)cc(C(F)(F)F)c3)ccc2C)ncn1 | 59.7 | – | – | – | – | – | – | – | – | – | – | – | – | – | – | – | – | – | – | – |
| CCN1CCN(Cc2ccc(NC(=O)c3ccc(C)c(Oc4ccnc5[nH]ccc45)c3)cc2C(F)(F)F)CC1 | – | 15.6 | 86.4 | 35.1 | 11.3 | 31.7 | > 95 | 12.9 | 14.7 | -4.6 | 3.4 | 698 | 31.2 | 33.9 | 1.1 | 16.8 | > 10000 | 2.03 | 13.1 | -7.9 |
| CCN1CCN(Cc2ccc(NC(=O)c3ccc(C)c(/C=C/c4cnc5[nH]ccc5c4OC)c3)cc2C(F)(F)F)CC1 | – | 31.7 | > 88 | 13.7 | 14.2 | 11.3 | > 95 | 29.5 | -8 | -3.9 | 33.4 | 469 | 30.2 | 30.6 | -6.1 | 23.1 | > 10000 | 4.66 | 14 | 9.8 |
| CNc1cc(Oc2cc(C(=O)Nc3cc(N4CCN(C)CC4)cc(C(F)(F)F)c3)ccc2C)ncn1 | 49.4 | – | – | – | – | – | – | – | – | – | – | – | – | – | – | – | – | – | – | – |
